Columns and labels:
K562 = test: Cytotoxicity against human K562 cells assessed as cell viability after 72 hrs by MTT assay; assay type: functional, cell-based; conditions: K562, 72 h
Method in brief: (§1)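 Cells were kept in RPMI 1640 with 5 × 10^-5 M β-mercaptoethanol, 25 mM Hepes (pH 7.4) and 10% heat-inactivated FCS. Daudi received 20% FCS, and Lucena I received 60 nM vincristine to maintain resistance. Cells were seeded at 2 × 10⁴ cells/mL with compound (0.1–50) for 72 h at 37 °C, 5% CO₂. MTT (5 mg/mL stock) was added for 3 h, formazan was dissolved in DMSO, and A490 was read. Triplicate points; mean of ≥3 experiments.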

HL-60 = test: Cytotoxicity against human HL60 cells assessed as cell viability after 72 hrs by MTT assay; assay type: functional, cell-based; conditions: HL-60, 72 h; method in brief: as §1
[1] = Cytotoxicity against human K562-Lucena 1 cells assessed as cell viability after 72 hrs by MTT assay; assay type: functional, cell-based; conditions: K562-Lucena 1, 72 h; method in brief: as §1
[2] = Toxicity against PHA-activated human peripheral lymphocytes assessed as cell viability after 72 hrs by MTT assay; assay type: cell-based, Lymphocyte
Method in brief: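 PBMC from healthy-volunteer heparinized blood were isolated by Ficoll-Hypaque gradient and resuspended at 10⁶ cells/mL in supplemented RPMI 1640. They were stimulated with PHA and exposed to compound at 2.5–10 µM for 72 h. Controls received diluent without PHA. Viability was read by MTT. Triplicate points; mean ± SD of ≥3 experiments.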

Daudi = test: Cytotoxicity against human Daudi cells assessed as cell viability after 72 hrs by MTT assay; assay type: functional, cell-based; method in brief: as §1
Jurkat = test: Cytotoxicity against human Jurkat cells assessed as cell viability after 72 hrs by MTT assay; assay type: functional, cell-based; method in brief: as §1

Structure (SMILES)	IC50 (K562)	IC50 (HL-60)	IC50 [1]	IC50 at 72 h [2]	IC50 (Daudi)	IC50 (Jurkat)
Oc1cc2c(cc1O)[C@@H]1Oc3cc4c(cc3[C@@H]1CO2)OCO4	> 20 µM	> 20 µM	> 50 µM			
COc1cc2c(cc1O)[C@H]1COc3c(ccc(O)c3O)[C@H]1O2 (racemic)	> 10 µM	6.4 µM	> 20 µM			
O=C1C=CC2=C(OC[C@@H]3c4cc5c(cc4O[C@H]23)OCO5)C1=O (racemic)				2.4 µM	0.9 µM	
Oc1ccc2c(c1O)OC[C@@H]1c3cc4c(cc3O[C@H]21)OCO4	3 µM	2.1 µM	3.7 µM		2.8 µM	7.6 µM
Oc1ccc2c(c1)OC[C@@H]1c3cc4c(cc3O[C@H]21)OCO4 [(+)-MAACKIAIN]	> 50 µM	> 50 µM	> 50 µM			
